The target in test [1] is Sodium-dependent dopamine transporter (Rattus norvegicus, UniProt P23977). The experiment in a line: Displacement of [3H]GBR-12935 from dopamine transporter (DAT) in rat brain membranes. The test is classed as cell membranes. Put shortly: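 Rat striatum crude membranes (100 µg protein) in sodium hydrogenocarbonate buffer pH 7.5 with 0.01% BSA. [3H]GBR-12935 1 nM (Kd 1.6 nM). Competitor 10^-5 to 10^-10 M. Incubation 37 °C, 1 h, then glass fiber filtration, ice-cold wash, beta counting. Nonspecific binding with 10^-6 M mazindol. Run in duplicate. Ki by Cheng-Prusoff.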
Background: Displacement assays read how much labelled ligand stays bound in the presence of the test substance.

Test [2] concerns the target Monoamine transporters; Norepininephrine & dopamine (Rattus norvegicus) (UniProt P23977+Q9WTR4). The experiment in a line: Selectivity index for norepinephrine and dopamine transporters. The test is classed as protein assay.
Test [3] deals with Monoamine transporters; serotonin & dopamine (Rattus norvegicus) (UniProt P31652+P23977). The experiment in a line: Selectivity index for serotonin and dopamine transporters. Type of test: protein assay.
In test [4] the target is Norepinephrine transporter (Rattus norvegicus, UniProt Q9WTR4). The experiment in a line: Displacement of [3H]nisoxetine from norepinephrine transporter (NET) in rat brain membranes. Type of test: cell membranes. Put shortly: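 Rat frontoparietal cortex crude membranes in 50 mM Tris-HCl pH 7.4, 120 mM NaCl, 5 mM KCl. [3H]nisoxetine 0.5 nM (Kd 1.3 nM). Competitor 10^-5 to 10^-10 M. Incubation 2 °C, 5 h, then filtration, wash, beta counting. Nonspecific binding with 10^-6 M desipramine. Run in duplicate. Ki from IC50 by Cheng-Prusoff.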

Test [5] has as its target Sodium-dependent serotonin transporter (Rattus norvegicus, UniProt P31652). The experiment in a line: Displacement of [3H]- paroxetine from serotonin transporter (5-HTT) in rat brain membranes. The test is classed as cell membranes. Put shortly: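 Rat frontoparietal cortex crude membranes in 50 mM Tris-HCl pH 7.4 with 120 mM NaCl, 5 mM KCl. [3H]paroxetine 0.5 nM (Kd 0.5 nM). Competitor 10^-5 to 10^-10 M. Incubation 22 °C, 1 h, then glass fiber filtration, ice-cold wash, beta counting. Nonspecific binding with 10^-6 M fluvoxamine. Run in duplicate. Ki from IC50 by Cheng-Prusoff.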

pKi: −log10 of the molar value. Where only a bound is given, the exact number is not on record here.

Chain of Sodium-dependent dopamine transporter (P23977 whole entry): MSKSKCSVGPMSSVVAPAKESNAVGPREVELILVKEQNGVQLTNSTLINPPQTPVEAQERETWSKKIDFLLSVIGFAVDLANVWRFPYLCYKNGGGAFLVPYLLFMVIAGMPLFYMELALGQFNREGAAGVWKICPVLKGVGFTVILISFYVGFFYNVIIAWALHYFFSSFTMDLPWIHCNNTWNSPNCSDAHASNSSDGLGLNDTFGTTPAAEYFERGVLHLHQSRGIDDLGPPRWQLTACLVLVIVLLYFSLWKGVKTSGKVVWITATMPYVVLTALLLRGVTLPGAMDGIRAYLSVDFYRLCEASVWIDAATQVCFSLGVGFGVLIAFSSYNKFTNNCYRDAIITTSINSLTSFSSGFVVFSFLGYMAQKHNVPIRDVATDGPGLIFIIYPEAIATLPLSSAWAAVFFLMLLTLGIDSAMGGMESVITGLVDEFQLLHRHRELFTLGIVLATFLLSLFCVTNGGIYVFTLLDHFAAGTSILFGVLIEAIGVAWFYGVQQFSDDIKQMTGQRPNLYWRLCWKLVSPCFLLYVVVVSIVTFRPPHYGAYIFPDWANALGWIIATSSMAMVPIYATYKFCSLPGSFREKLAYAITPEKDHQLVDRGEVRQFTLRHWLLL
Chain of Monoamine transporters; serotonin & dopamine (Rattus norvegicus) (P23977 whole entry, looked up): as the sequence (P23977 whole entry) above
Chain of Monoamine transporters; serotonin & dopamine (Rattus norvegicus) (P31652 whole entry, looked up): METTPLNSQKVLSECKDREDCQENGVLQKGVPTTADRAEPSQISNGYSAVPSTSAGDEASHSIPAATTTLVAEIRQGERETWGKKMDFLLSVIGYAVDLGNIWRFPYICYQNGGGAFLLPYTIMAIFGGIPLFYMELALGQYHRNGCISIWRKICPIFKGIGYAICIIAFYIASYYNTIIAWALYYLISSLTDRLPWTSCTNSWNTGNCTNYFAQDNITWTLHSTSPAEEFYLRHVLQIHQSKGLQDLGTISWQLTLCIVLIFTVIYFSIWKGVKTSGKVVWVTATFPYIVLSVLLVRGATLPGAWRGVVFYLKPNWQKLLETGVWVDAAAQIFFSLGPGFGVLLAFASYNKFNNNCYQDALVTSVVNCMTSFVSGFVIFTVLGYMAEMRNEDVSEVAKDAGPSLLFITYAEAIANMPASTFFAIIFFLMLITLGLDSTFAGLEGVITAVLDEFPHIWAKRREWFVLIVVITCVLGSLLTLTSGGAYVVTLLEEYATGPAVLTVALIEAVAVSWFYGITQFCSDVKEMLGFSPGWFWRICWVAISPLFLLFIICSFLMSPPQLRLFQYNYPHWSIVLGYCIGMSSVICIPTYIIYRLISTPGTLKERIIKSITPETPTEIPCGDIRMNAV
Chain of Norepinephrine transporter (Q9WTR4 whole entry): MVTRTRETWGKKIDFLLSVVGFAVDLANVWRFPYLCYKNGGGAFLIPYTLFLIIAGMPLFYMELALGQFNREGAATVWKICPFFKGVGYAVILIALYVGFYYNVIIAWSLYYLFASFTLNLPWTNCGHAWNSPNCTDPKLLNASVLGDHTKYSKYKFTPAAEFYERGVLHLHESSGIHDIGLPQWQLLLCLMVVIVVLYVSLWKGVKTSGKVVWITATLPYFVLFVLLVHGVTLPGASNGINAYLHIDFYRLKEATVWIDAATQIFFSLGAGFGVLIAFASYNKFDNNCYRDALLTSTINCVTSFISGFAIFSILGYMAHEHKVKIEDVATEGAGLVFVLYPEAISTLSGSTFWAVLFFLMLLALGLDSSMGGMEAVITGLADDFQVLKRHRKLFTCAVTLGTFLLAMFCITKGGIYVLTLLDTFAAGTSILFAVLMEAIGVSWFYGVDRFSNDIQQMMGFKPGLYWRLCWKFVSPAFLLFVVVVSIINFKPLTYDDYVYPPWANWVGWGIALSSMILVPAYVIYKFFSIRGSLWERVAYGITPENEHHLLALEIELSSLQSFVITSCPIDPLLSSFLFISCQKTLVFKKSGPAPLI
Chain of Sodium-dependent serotonin transporter (P31652 whole entry): as the sequence (P31652 whole entry, looked up) above

On to `COC(=O)[C@@H]1C2CCC(C[C@@H]1c1ccc(C)cc1)N2C/C=C/I` (stereo not given in full), for which the values for the negative logarithm of the Ki (pKi) in test [1], in test [4] and in test [5] were 7.77, below 6.00 and 6.30, respectively. Besides, the figures for the Selectivity in test [2] and in test [3] were above 58 and 29.4, respectively.

Turning to `COC(=O)[C@H]1C(c2ccc(C(C)C)cc2)C[C@H]2CCC1N2C/C=C/I` (stereo not given in full), the negative-log Ki (pKi) (in general, the negative decadic logarithm of the Ki, by convention in mol/L) in test [1] is 6.30; in test [4], below 6.00; in test [5], 6.35. Also, the figures for the Selectivity in test [2] and in test [3] were above 2 and 0.9, respectively.

`COC(=O)[C@@H]1C2CC[C@H](C[C@@H]1c1ccc(I)cc1)N2C`: the pKi was 7.57 in test [1], 7.10 in test [4] and 8.52 in test [5]. Besides, the Selectivity in test [2] is 2.9; in test [3], 0.1.

Consider `COC(=O)[C@H]1C(c2ccc(I)cc2)C[C@H]2CCC1N2C/C=C/I` (stereo not given in full), for which the figures for the pKi in test [1], in test [4] and in test [5] were 7.52, 6.53 and 6.02, respectively. The Selectivity is 9.8 in test [2] and 32 in test [3].

Regarding `C#CCN1C2CC[C@@H]1CC(c1ccc(I)cc1)[C@@H]2C(=O)OC` (stereo not given in full), the figures for the pKi in test [1], in test [4] and in test [5] were 7.85, below 6.00 and 7.00, respectively. Also, the values for the Selectivity in test [2] and in test [3] were above 71 and 7.1, respectively.

Consider `COC(=O)[C@@H]1C2CCC(C[C@@H]1c1ccc(Cl)c(Cl)c1)N2C/C=C/I` (stereo not given in full), for which the negative-log Ki (pKi) was 7.54 in test [1], 6.30 in test [4] and 7.30 in test [5]. Further, the values for the Selectivity in test [2] and in test [3] were 17.2 and 1.7, respectively.

As to `COC(=O)[C@H]1C(c2ccc(I)cc2)C[C@H]2CCC1N2Cc1ccccc1C` (stereo not given in full), the negative-log Ki (pKi) in test [1] is 7.03; in test [4], below 6.00; in test [5] it was 6.65. The Selectivity was above 10.6 in test [2] and 2.4 in test [3].

As to `C/C=C/CN1C2CC[C@@H]1CC(c1ccc(I)cc1)[C@@H]2C(=O)OC` (stereo not given in full), the values for the pKi in test [1], in test [4] and in test [5] were 7.82, 6.40 and 7.12, respectively. The Selectivity in test [2] came to 26.6; in test [3], 5.

`CCCc1ccc(C2C[C@H]3CCC([C@H]2C(=O)OC)N3C/C=C/I)cc1` (stereo not given in full): the results for the negative-log Ki (pKi) in test [1], in test [4] and in test [5] were 6.30, 6.12 and 6.52, respectively. Moreover, the Selectivity turned out to be 1.5 in test [2] and 0.6 in test [3].

For the compound `COC(=O)[C@H]1C(c2ccccc2)C[C@H]2CCC1N2C/C=C/I` (stereo not given in full), the negative-log Ki (pKi) is 6.95 in test [1], below 6.00 in test [4] and 7.00 in test [5]. In addition, the Selectivity was above 8.8 in test [2] and 0.8 in test [3].

`C=C(Br)CN1C2CC[C@@H]1CC(c1ccc(I)cc1)[C@@H]2C(=O)OC` (stereo not given in full): the pKi in test [1] was 7.52; in test [4], below 6.00; in test [5], 6.70. Also, the Selectivity in test [2] was above 33; in test [3] it was 6.6.

Take `COC(=O)[C@@H]1C2CCC(C[C@@H]1c1ccc(I)cc1)N2Cc1ccccc1` (stereo not given in full): the negative logarithm of the Ki (pKi) is 7.38 in test [1], 6.22 in test [4] and 7.00 in test [5]. The results for the Selectivity in test [2] and in test [3] were 14.2 and 2.3, respectively.

For the origin of these results see ChEMBL document CHEMBL1130003, “Synthesis and ligand binding of nortropane derivatives: N-substituted 2beta-carbomethoxy-3beta-(4'-iodophenyl)nortropane and N-(3-iodoprop-(2E)-enyl)-2beta-carbomethoxy-3beta-(3',4'-disubstituted phenyl)nortropane. New high-affinity and selective compounds for the dopamine transporter” (J Med Chem, 1997).
